One assay has as its target CDK9/cyclin T1 (Homo sapiens, UniProt P50750). The assay can be described thus: Inhibition of recombinant human full length CDK9/Cyclin T1 using KTFCGTPEYLAPEVRREPRILSEEEQEMFRDFDYIADWC as substrate incubated for 40 mins in presence of [gamma-33P]-ATP by scintillation counting method. It counts as protein-complex assay. An outline of the steps:
(§1)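 Radiometric kinase assay with ATP at each kinase's Km(app). IC50 values come from 10-point dose-response curves, and apparent Ki is calculated from IC50 and the kinase's Km(ATP).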

The target of a further assay is CDK2/Cyclin A2 (Homo sapiens, UniProt P24941). In words: Inhibition of recombinant human full length CDK2/Cyclin A using histone H1 as substrate incubated for 40 mins in presence of [gamma-33P]-ATP by scintillation counting method. It counts as protein-complex assay.
Assay [1] is filed under the species Homo sapiens. The assay can be described thus: Selectivity index, ratio of Ki for inhibition of recombinant human full length CDK2/Cyclin A to Ki for inhibition of recombinant human full length CDK9/Cyclin T1. An outline of the steps: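 Ratio of apparent Ki values for the two CDK/cyclin complexes. Each Ki is derived from an IC50 (10-point radiometric dose-response, ATP at Km(app)) using the kinase's Km(ATP). The selectivity index is defined as Ki(CDK2)/Ki(CDK9).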

The subject of another assay is HCT-116. The assay can be described thus: Growth inhibition of human HCT-116 cells after 48 hrs by MTT assay. It counts as functional. On the technique in general: Tetrazolium assays rely on reduction of a dye to a coloured formazan, in cell work by metabolically active cells.
The test system of another assay is MCF7. In words: Growth inhibition of human MCF7 cells after 48 hrs by MTT assay. The class given is functional.
Assay [2] in a line: Growth inhibition of patient derived CLL cells after 48 hrs by annexin V-FITC staining based flow cytometric analysis. It counts as functional. The following applies: Homo sapiens, CLL-CII. An outline of the steps: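 Freshly isolated primary CLL cells (10⁶/mL) in RPMI with 10% foetal calf serum, L-glutamine, penicillin and streptomycin, 37 °C, 5% CO₂, exposed to inhibitor for 48 h. Cells labelled with CD19-APC and annexin V-FITC; apoptosis quantified by flow cytometry in CD19+ cells. LD50 is the concentration killing 50% of CLL cells.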

In assay [3] the target is Cyclin-dependent kinase 1/cyclin B1 (Homo sapiens, UniProt P06493). In words: Inhibition of recombinant human full length CDK1/Cyclin B using histone H1 as substrate incubated for 40 mins in presence of [gamma-33P]-ATP by scintillation counting method. The class given is protein-complex assay. An outline of the steps:
as §1

The target in assay [4] is Cyclin-dependent kinase 7/ cyclin H (Homo sapiens, UniProt P50613). The assay can be described thus: Inhibition of recombinant human full length CDK7/Cyclin H using peptide as substrate incubated for 40 mins in presence of [gamma-33P]-ATP by scintillation counting method. The class given is protein-complex assay. An outline of the steps: as §1
Assay [5] is filed under the species Homo sapiens. In words: Selectivity index, ratio of Ki for inhibition of recombinant human full length […].
In a further assay the test system is HT-29. The assay can be described thus: Growth inhibition of human HT-29 cells after 48 hrs by MTT assay. It counts as functional.
In the next assay the test system is MDA-MB-468. In words: Growth inhibition of human MDA-MB-468 cells after 48 hrs by MTT assay. The class given is functional.
A further assay relates to A549. The assay can be described thus: Growth inhibition of human A549 cells after 48 hrs by MTT assay. The class given is functional.
The next assay deals with A2780. In words: Growth inhibition of human A2780 cells after 48 hrs by MTT assay. It counts as functional.
In another assay the test system is HeLa. In words: Growth inhibition of human HeLa cells after 48 hrs by MTT assay. The class given is functional.
A further assay deals with MIA PaCa-2. In words: Growth inhibition of human MIA PaCa-2 cells after 48 hrs by MTT assay. It counts as functional.

Some results are limits rather than exact numbers.

Sequence of CDK9/cyclin T1 (O60563 whole entry): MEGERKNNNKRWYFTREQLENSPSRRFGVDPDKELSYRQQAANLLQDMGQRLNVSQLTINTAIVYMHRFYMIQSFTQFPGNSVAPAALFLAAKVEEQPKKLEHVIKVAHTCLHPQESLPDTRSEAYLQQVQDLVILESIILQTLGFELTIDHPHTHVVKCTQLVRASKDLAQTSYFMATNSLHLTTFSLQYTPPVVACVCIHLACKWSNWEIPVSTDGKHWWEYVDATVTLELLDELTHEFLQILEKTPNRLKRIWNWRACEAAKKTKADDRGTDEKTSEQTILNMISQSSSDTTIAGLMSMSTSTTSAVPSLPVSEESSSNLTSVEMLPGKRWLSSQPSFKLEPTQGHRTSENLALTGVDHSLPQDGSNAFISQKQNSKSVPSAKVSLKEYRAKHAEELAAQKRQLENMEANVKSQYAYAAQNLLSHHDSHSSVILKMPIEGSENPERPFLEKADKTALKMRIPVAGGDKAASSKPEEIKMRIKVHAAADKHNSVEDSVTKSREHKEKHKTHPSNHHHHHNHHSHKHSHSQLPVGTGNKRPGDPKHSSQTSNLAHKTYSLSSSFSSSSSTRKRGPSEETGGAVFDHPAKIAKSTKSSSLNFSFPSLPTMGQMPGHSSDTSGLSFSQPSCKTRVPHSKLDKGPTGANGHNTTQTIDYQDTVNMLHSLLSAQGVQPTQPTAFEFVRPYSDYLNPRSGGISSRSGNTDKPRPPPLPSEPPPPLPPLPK
Sequence of CDK9/cyclin T1 (P50750 whole entry): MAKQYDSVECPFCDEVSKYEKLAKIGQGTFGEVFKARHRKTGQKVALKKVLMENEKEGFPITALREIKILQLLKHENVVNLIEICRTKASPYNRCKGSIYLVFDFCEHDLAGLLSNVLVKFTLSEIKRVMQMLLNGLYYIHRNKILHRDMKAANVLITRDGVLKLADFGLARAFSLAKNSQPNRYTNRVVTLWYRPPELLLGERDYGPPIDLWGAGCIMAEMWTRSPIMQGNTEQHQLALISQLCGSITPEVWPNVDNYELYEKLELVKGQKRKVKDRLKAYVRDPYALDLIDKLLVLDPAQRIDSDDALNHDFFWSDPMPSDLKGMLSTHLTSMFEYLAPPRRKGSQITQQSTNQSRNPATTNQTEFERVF
Sequence of Cyclin-dependent kinase 7/ cyclin H (P51946 whole entry): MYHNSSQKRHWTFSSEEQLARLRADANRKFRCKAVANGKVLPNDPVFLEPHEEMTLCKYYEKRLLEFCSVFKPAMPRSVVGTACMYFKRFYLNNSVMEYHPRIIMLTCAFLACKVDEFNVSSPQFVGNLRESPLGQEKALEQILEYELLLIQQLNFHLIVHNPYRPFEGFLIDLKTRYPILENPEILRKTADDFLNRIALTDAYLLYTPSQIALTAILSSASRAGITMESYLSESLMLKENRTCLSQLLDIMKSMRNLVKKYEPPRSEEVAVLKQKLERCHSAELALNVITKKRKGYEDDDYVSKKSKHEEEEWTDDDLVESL
Sequence of Cyclin-dependent kinase 7/ cyclin H (P50613 whole entry): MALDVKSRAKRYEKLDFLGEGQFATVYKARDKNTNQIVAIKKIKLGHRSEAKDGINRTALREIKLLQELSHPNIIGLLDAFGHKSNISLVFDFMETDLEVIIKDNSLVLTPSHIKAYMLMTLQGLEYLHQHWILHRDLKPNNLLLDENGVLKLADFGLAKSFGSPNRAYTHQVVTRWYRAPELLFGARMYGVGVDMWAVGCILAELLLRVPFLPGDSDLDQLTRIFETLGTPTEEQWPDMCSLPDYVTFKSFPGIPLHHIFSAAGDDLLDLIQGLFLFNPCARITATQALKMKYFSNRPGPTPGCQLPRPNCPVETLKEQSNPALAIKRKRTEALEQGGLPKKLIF
Sequence of Cyclin-dependent kinase 1/cyclin B1 (P06493 whole entry): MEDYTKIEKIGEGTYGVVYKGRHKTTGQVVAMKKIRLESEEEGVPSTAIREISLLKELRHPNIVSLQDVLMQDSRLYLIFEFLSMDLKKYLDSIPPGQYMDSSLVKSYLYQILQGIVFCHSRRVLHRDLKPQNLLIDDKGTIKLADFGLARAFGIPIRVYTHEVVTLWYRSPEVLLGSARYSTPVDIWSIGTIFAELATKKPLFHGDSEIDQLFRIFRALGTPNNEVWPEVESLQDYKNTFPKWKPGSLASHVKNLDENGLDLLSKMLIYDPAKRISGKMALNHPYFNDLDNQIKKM
Sequence of Cyclin-dependent kinase 1/cyclin B1 (P14635 whole entry, further chain): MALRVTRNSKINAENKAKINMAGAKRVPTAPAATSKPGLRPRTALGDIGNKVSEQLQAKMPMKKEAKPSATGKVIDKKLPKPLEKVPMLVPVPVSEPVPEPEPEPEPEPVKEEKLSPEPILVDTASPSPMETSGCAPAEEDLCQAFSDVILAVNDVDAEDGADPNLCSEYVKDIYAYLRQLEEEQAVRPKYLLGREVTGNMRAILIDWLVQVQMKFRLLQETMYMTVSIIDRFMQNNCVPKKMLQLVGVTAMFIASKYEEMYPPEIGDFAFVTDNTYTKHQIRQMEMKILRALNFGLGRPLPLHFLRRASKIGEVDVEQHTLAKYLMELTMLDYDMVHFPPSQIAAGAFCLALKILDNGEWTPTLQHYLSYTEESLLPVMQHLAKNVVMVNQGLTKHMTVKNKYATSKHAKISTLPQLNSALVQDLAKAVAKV

With `CNc1nc(C)c(-c2nc(Nc3cc(N4CCN(C(C)=O)CC4)cc(N4CCN(C(C)=O)CC4)c3)ncc2C#N)s1`, the values for the inhibitory constant (Ki) on CDK9/cyclin T1 and on CDK2/Cyclin A2 were 21 nM and 248 nM, respectively. Further, the Ratio Ki in the assay listed under Homo sapiens [1] is 12. Further, the 50% growth inhibitory concentration (GI50) in the assay on HCT-116 was found to be 700 nM; with MCF7, 2400 nM.
The corresponding values for `CNc1nc(C)c(-c2nc(Nc3cccc(N4CCN(C)CC4)c3)ncc2C)s1` are 20 nM, 586 nM, 29, 1290 nM and 1890 nM.
For `CNc1ncc(-c2ccnc(Nc3cccc(N4CCCNCC4)c3)n2)s1` the same measures were 3 nM, 22 nM, 7, 80 nM and 60 nM.
Consider `CNc1nc(C)c(-c2nc(Nc3cc(C)cc(N4CCNCC4)c3)ncc2C#N)s1`, for which the Ki at CDK9/cyclin T1 amounted to 6 nM; on CDK2/Cyclin A2, 45 nM. For the same molecule, the Ratio Ki in the assay listed under Homo sapiens [1] stood at 8. Also, the concentration for 50% growth inhibition (GI50) came to 80 nM in the assay with HCT-116 and 610 nM with MCF7.
Consider `CNc1nc(C)c(-c2nc(Nc3cccc(N4CCN(C(C)=O)CC4)c3)ncc2C(F)(F)F)s1`, for which the figures for the Ki at CDK9/cyclin T1 and at CDK2/Cyclin A2 were 95 nM and 1220 nM, respectively. For the same molecule, in the assay filed under Homo sapiens [1], the Ratio Ki was 13. The figures for the concentration for 50% growth inhibition (GI50) in the assay on HCT-116 and with MCF7 were 4800 nM and 25000 nM, respectively.
The corresponding values for `CNc1nc(C)c(-c2nc(Nc3cc(C)cc(N4CCCCCC4)c3)ncc2C#N)s1` are 25 nM, 52 nM, 2, 4050 nM and 7040 nM.
For `CNc1nc(C)c(-c2ccnc(Nc3cc(N4CCN(C(C)=O)CC4)cc(N4CCN(C(C)=O)CC4)c3)n2)s1` the same measures were 187 nM, 2070 nM, 11, 200 nM and 420 nM.
With `CNc1nc(C)c(-c2nc(Nc3cccc(N4CCN(C(C)=O)CC4)c3)ncc2Br)s1`, the Ki turned out to be 7.5 nM at CDK9/cyclin T1 and 125 nM on CDK2/Cyclin A2. Moreover, the Ratio Ki in the assay filed under Homo sapiens [1] amounted to 16.
With `C=Cc1cnc(Nc2cccc(N3CCOCC3)c2)nc1-c1sc(NC)nc1C`, the inhibition constant (Ki) is 62 nM at CDK9/cyclin T1 and 503 nM at CDK2/Cyclin A2. Besides, in the assay filed under Homo sapiens [1], the Ratio Ki worked out at 8. Moreover, the GI50 in the assay with HCT-116 and in the assay with MCF7 was more than 5000 nM in each case.
As to `CNc1nc(C)c(-c2nc(Nc3cc(N4CCN(C(C)=O)CC4)cc(N4CCN(C(C)=O)CC4)c3)ncc2C)s1`, the Ki on CDK9/cyclin T1 was 43 nM; at CDK2/Cyclin A2, 1370 nM. In the assay listed under Homo sapiens [1], the Ratio Ki turned out to be 32. For the same molecule, the GI50 is 780 nM in the assay on HCT-116 and 2000 nM in the assay with MCF7.
The corresponding values for `CNc1nc(C)c(-c2ccnc(Nc3cc(N4CCOCC4)cc(N4CCOCC4)c3)n2)s1` are 47 nM, 831 nM, 18, 340 nM and 380 nM.
Turning to `CNc1nc(C)c(-c2nc(Nc3cccc(N4CCNC(=O)CC4)c3)ncc2C)s1`, the Ki was found to be 19 nM at CDK9/cyclin T1 and 525 nM on CDK2/Cyclin A2. Also, in the assay listed under Homo sapiens [1], the Ratio Ki came to 28. In addition, the results for the 50% growth inhibitory concentration (GI50) in the assay on HCT-116 and in the assay with MCF7 were 2120 nM and 6440 nM, respectively.
The corresponding values for `CNc1nc(C)c(-c2nc(Nc3cccc(N4CCOCC4)c3)ncc2C)s1` are 10 nM, 444 nM, 44, 360 nM and 450 nM.
The corresponding values for `CNc1nc(C)c(-c2nc(Nc3cccc(N4CCCCCC4)c3)ncc2C#N)s1` are 6 nM, 44 nM, 7, 1540 nM and 4130 nM.
For `CNc1nc(C(C)C)c(-c2ccnc(Nc3cccc(N4CCN(C(C)=O)CC4)c3)n2)s1` the same measures were 91 nM, 680 nM, 8, 80 nM and 70 nM.
Turning to `CNc1nc(C)c(-c2nc(Nc3cccc(N4CCCNCC4)c3)ncc2C)s1`, the GI50 in assay [2] is 810 nM; in the assay with HCT-116, 1370 nM; in the assay with MCF7, 870 nM. Besides, the Ki at CDK9/cyclin T1 is 8 nM; on CDK2/Cyclin A2, 1240 nM; in [3] it was 785 nM; in [4] it was 89 nM. In addition, the figures for the Ratio Ki in the assay filed under Homo sapiens [1] and in the assay filed under Homo sapiens [5] were 156 and 100, respectively.
In the case of `CNc1nc(C(F)(F)F)c(-c2ccnc(Nc3cccc(N4CCCNCC4)c3)n2)s1`, the Ki was 8 nM on CDK9/cyclin T1 and 14 nM on CDK2/Cyclin A2. Besides, in the assay filed under Homo sapiens [1], the Ratio Ki amounted to 2. The GI50 in the assay with HCT-116 was found to be 70 nM; with MCF7, 650 nM.
The corresponding values for `CNc1nc(C)c(-c2ccnc(Nc3cccc(N4CCN(C(C)=O)CC4)c3)n2)s1` are 32 nM, 281 nM, 9, 580 nM and 5280 nM.
Turning to `CNc1nc(C)c(-c2nc(Nc3cc(C)cc(N4CCOCC4)c3)ncc2C#N)s1`, the inhibition constant Ki was 5 nM on CDK9/cyclin T1 and 16 nM on CDK2/Cyclin A2. Also, the Ratio Ki in the assay listed under Homo sapiens [1] worked out at 3. In addition, the concentration for 50% growth inhibition (GI50) was 490 nM with HCT-116 and 950 nM with MCF7.
For `CNc1nc(C)c(-c2nc(Nc3cccc(N4CCN(C(C)=O)CC4)c3)ncc2C)s1` the same measures were 12 nM, 794 nM, 66, 550 nM and 3650 nM.
As for `CNc1nc(C)c(-c2nc(Nc3cccc(N4CCN(S(C)(=O)=O)CC4)c3)ncc2C)s1`, the Ki on CDK9/cyclin T1 is 7 nM; on CDK2/Cyclin A2, 87 nM. Further, the Ratio Ki in the assay filed under Homo sapiens [1] was determined as 12. The values for the GI50 in the assay with HCT-116 and with MCF7 were 500 nM and 830 nM, respectively.
Regarding `CNc1nc(C)c(-c2nc(Nc3cc(N4CCOCC4)cc(N4CCOCC4)c3)ncc2C#N)s1`, the values for the inhibition constant Ki on CDK9/cyclin T1 and at CDK2/Cyclin A2 were 9 nM and 55 nM, respectively. In addition, in the assay filed under Homo sapiens [1], the Ratio Ki is 6. Also, the values for the 50% growth inhibitory concentration (GI50) in the assay on HCT-116 and with MCF7 were 20 nM and 90 nM, respectively.
Regarding `CNc1nc(C)c(-c2nc(Nc3cccc(N4CCNCC4)c3)ncc2C(F)(F)F)s1`, the values for the Ki at CDK9/cyclin T1 and at CDK2/Cyclin A2 were 49 nM and 1930 nM, respectively. The Ratio Ki in the assay listed under Homo sapiens [1] was determined as 40. The results for the concentration for 50% growth inhibition (GI50) in the assay on HCT-116 and in the assay with MCF7 were 4050 nM and 3050 nM, respectively.
Regarding `CNc1nc(C)c(-c2nc(Nc3cccc(N4CCN(C)CC4)c3)ncc2Cl)s1`, the Ki came to 5 nM on CDK9/cyclin T1 and 107 nM on CDK2/Cyclin A2. The Ratio Ki in the assay filed under Homo sapiens [1] is 21. Besides, the GI50 in the assay with HCT-116 was found to be 660 nM; in the assay on MCF7 it was 680 nM.
For `CN1CC[C@H](c2c(O)cc(O)c3c(=O)cc(-c4ccccc4Cl)oc23)[C@H](O)C1` [ALVOCIDIB], the concentration for 50% growth inhibition (GI50) was 56 nM with HCT-116; 92 nM in the assay with MCF7; 131 nM in the assay with HT-29; 96 nM with MDA-MB-468; 145 nM in the assay with A549; 64 nM in the assay with A2780. The figures for the GI50 in the assay with HeLa and in the assay with MIA PaCa-2 were 43 nM and 78 nM, respectively.
On to `CNc1nc(C2CC2)c(-c2ccnc(Nc3cccc(C(=O)NC4CCN(C)CC4)c3)n2)s1`, for which the inhibition constant Ki on CDK9/cyclin T1 was found to be 40 nM; on CDK2/Cyclin A2, 128 nM. For the same molecule, the Ratio Ki in the assay listed under Homo sapiens [1] worked out at 3. Further, the concentration for 50% growth inhibition (GI50) in the assay with HCT-116 amounted to 770 nM; in the assay on MCF7, 1950 nM.
The corresponding values for `CC(=O)N1CCN(c2cccc(Nc3ncc4c(n3)-c3sc(N)nc3CC4)c2)CC1` are 34 nM, 87 nM, 2.5, 60 nM and 80 nM.
As to `CNc1nc(C)c(-c2nc(Nc3cccc(N4CCNCC4)c3)ncc2C)s1`, the Ki at CDK9/cyclin T1 is 8 nM; at CDK2/Cyclin A2, 711 nM; in [3] it was 1120 nM; in assay [4], 472 nM. In addition, the figures for the Ratio Ki in the assay filed under Homo sapiens [1] and in the assay filed under Homo sapiens [5] were 89 and 100, respectively. For the same molecule, the GI50 in the assay with HCT-116 worked out at 830 nM; in the assay with MCF7, 860 nM.
`CNc1nc(C)c(-c2nc(Nc3cccc(N4CCOCC4)c3)ncc2Cl)s1`: the inhibitory constant (Ki) on CDK9/cyclin T1 was 4 nM; on CDK2/Cyclin A2, 22 nM. Besides, the Ratio Ki in the assay listed under Homo sapiens [1] was 6. In addition, the 50% growth inhibitory concentration (GI50) is 430 nM in the assay on HCT-116 and 720 nM in the assay with MCF7.

By Ki is commonly meant a dissociation constant, usually derived from enzyme kinetics or from competition with a known ligand. In general, GI50 refers to the concentration giving 50% growth inhibition. A low value points to greater sensitivity of the cells.
